Source: ChEMBL document CHEMBL4342434, “Identification of HUHS190, a human naftopidil metabolite, as a novel anti-bladder cancer drug” (Bioorg Med Chem Lett, 2020)

Columns and labels:
HEK293 = experiment: Cytotoxicity against human HEK293 cells assessed as reduction in cell viability incubated for 48 hrs by MTT assay; type: cell-based; settings: HEK293, 48 h
Outline: (§1)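 Growth inhibition was measured in vitro on human lines: HEK293 (embryonic kidney), PNT1A (normal prostate epithelium immortalized with SV40), PC3 and DU145 (prostate cancer), KK47 and T24 (bladder carcinoma) and 786-O (kidney carcinoma). IC50 in µM was taken from dose–response curves for each cell line.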

PC-3 = experiment: Antiproliferative activity against human PC3 cells assessed as reduction in cell viability incubated for 48 hrs by MTT assay; type: functional, cell-based; settings: PC-3, 48 h; outline: as §1
786-0 = experiment: Antiproliferative activity against human 786-O cells assessed as reduction in cell viability incubated for 48 hrs by MTT assay; type: functional, cell-based; settings: 786-0, 48 h; outline: as §1
DU-145 = experiment: Antiproliferative activity against human DU145 cells assessed as reduction in cell viability incubated for 48 hrs by MTT assay; type: functional, cell-based; settings: DU-145, 48 h; outline: as §1
T-24 = experiment: Antiproliferative activity against human T24 cells assessed as reduction in cell viability incubated for 48 hrs by MTT assay; type: functional, cell-based; settings: T-24, 48 h; outline: as §1
PNT1A = experiment: Cytotoxicity against human PNT1A cells assessed as reduction in cell viability incubated for 48 hrs by MTT assay; type: cell-based; outline: as §1
KK-47 cell line = experiment: Antiproliferative activity against human KK47 cells assessed as reduction in cell viability incubated for 48 hrs by MTT assay; type: functional, cell-based; settings: KK-47, 48 h; outline: as §1
[1] = AUC (0 to 6 hrs) in Sprague-Dawley rat at 32 mg/kg, po measured upto 6 hrs by HPLC analysis; type: ADME, organism-based; set-up: dose 32 mg/kg, time < 6 hr, route oral; settings: in vivo
[2] = Antiproliferative activity against mouse MB49 cells assessed as reduction in cell viability after 72 hrs by WST-8 assay; type: functional, cell-based; settings: MB49, 72 h
[3] = Cmax in Sprague-Dawley rat at 32 mg/kg, po measured after 15 mins by HPLC analysis; type: ADME, organism-based; set-up: dose 32 mg/kg, route oral; settings: in vivo
[4] = Toxicity in C57BL/6 mouse bladder cancer model xenografted with mouse MB49 cells at 50 mg/ml dosed via intravesical instillation through catheter for 2 hrs and measured for 28 days; type: organism-based; settings: in vivo, other
Outline: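 […] model: a small number of MB49 cells (C57BL/6-derived) were injected by needle into the bladder smooth muscle of C57BL/6 mice after laparotomy under anaesthesia. Compound at 50 mg/mL was then given once by intravesical instillation and kept for 2 h. Day 0 was implantation/dosing, and survival was followed for 4 weeks. Saline, BCG (2 mg/mL) and pirarubicin (1 mg/mL) served as comparators.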

[5] = Antitumor activity against mouse MB49 cells xenografted in C57BL/6 mouse bladder cancer model assessed as death rate at 50 mg/ml dosed via intravesical instillation through catheter for 2 hrs and measured after 28 days relative to control; type: functional
Outline: (§2)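 MB49 cells (C57BL/6-derived) were injected by needle into the bladder smooth-muscle layer of anaesthetised C57BL/6 mice after laparotomy. The same day (day 0), a single intravesical instillation was given and held in the bladder for 2 h, with saline as the control. Deaths were recorded over 4 weeks, to day 28.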

[6] = Antiproliferative activity against C3H mouse MBT2 cells assessed as reduction in cell viability; type: functional, cell-based
[7] = Antitumor activity against mouse MB49 cells xenografted in C57BL/6 mouse bladder cancer model assessed as death rate at 1 mg/ml dosed via intravesical instillation through catheter for 2 hrs and measured after 28 days relative to control; type: functional; outline: as §2
L5178Y = experiment: Antiproliferative activity against mouse L5178Y cells assessed as reduction in cell viability; type: functional, cell-based

Row | SMILES | IC50 (PC-3) [µM] | IC50 (786-0) [µM] | IC50 (DU-145) [µM] | IC50 (HEK293) [µM] | IC50 (T-24) [µM] | IC50 (PNT1A) [µM] | IC50 (KK-47 cell line) [µM] | AUC(0-t) at 6 h [1] [ng·h/mL] | IC50 [2] [µM] | Cmax [3] [ng/mL] | Activity [4] | mortality [5] [%] | IC50 [6] [nM] | mortality [7] | IC50 (L5178Y) [nM]
1 | COc1ccccc1N1CCN(CC(O)COc2cccc3ccccc23)CC1 (stereo not drawn) [NAFTOPIDIL] | 31.2 | 13.3 | 21.1 | 47.3 | 18.5 | 27 | 19 | 202 | 23 | 110 |  |  |  |  | 
2 | COc1cc(O)ccc1N1CCN(CC(O)COc2ccc(O)c3ccccc23)CC1 (stereo not drawn) | 45.7 | 38.7 | > 50 | > 50 | 37.4 | 37.2 | > 50 |  |  |  |  |  |  |  | 
3 | COc1cc(O)ccc1N1CCN(CC(O)COc2cccc3ccccc23)CC1 (stereo not drawn) | 24.4 | 11.4 | 17.2 | > 50 | 10.5 | > 50 | 11.8 | 204 | 12 | 397 | Non-Toxic | 30 |  |  | 
4 | COc1cccc2c1C(=O)c1c(O)c3c(c(O)c1C2=O)C[C@@](O)(C(=O)CO)C[C@@H]3O[C@H]1C[C@H](N)[C@H](O[C@@H]2CCCCO2)[C@H](C)O1 [PIRARUBICIN] |  |  |  |  |  |  |  |  | 0.022 |  |  |  | 22 | 70 - 80% | 23

Continued, in another order:

Row | IC50 (PC-3) [µM] | IC50 (786-0) [µM] | IC50 (DU-145) [µM] | SMILES | IC50 (HEK293) [µM] | IC50 (T-24) [µM] | IC50 (PNT1A) [µM] | IC50 (KK-47 cell line) [µM] | AUC(0-t) at 6 h [1] [ng·h/mL] | IC50 [2] [µM] | Cmax [3] [ng/mL] | Activity [4] | mortality [5] [%] | IC50 [6] [nM] | mortality [7] | IC50 (L5178Y) [nM]
5 | 26.1 | 9.7 | > 50 | Oc1ccccc1N1CCN(CC(O)COc2ccc(O)c3ccccc23)CC1 (stereo not drawn) | > 50 | 14.8 | 37.4 | 33 |  |  |  |  |  |  |  | 
6 | 30.3 | 17.5 | 11.6 | Oc1ccc(N2CCN(CC(O)COc3cccc4ccccc34)CC2)c(O)c1 (stereo not drawn) | > 50 | 13.4 | 29.9 | 9.6 |  |  |  |  |  |  |  | 
7 | 21.7 | 18.7 | 18 | Oc1ccccc1N1CCN(CC(O)COc2cccc3ccccc23)CC1 (stereo not drawn) | > 50 | 18 | 22.2 | 18.9 |  |  |  |  |  |  |  | 
8 | 17.7 | 18.5 | 20.3 | Oc1ccc(N2CCN(CC(O)COc3ccc(O)c4ccccc34)CC2)c(O)c1 (stereo not drawn) | 40.4 | 15.6 | 17.1 | 17.9 |  |  |  |  |  |  |  | 
9 | 28 | 46.9 | 35.1 | COc1ccccc1N1CCN(CC(O)COc2ccc(O)c3ccccc23)CC1 (stereo not drawn) | > 50 | 16.1 | 34.9 | 17.6 |  |  |  |  |  |  |  | 
